Measured values: ChEMBL document CHEMBL2440065, “Identification of a novel benzoxazolone derivative as a selective, orally active 18 kDa translocator protein (TSPO) ligand” (J Med Chem, 2013)
In brackets after ≈: the same amount, converted by molar mass. Activity calls are given as the source filed them. The calls are words filed in the database; no cut-off is given here.

Experiments:
[1] = Solubility of the compound at pH 7.4 by HPLC analysis; format: physicochemical; details: buffer
Procedure, shortened: (§1)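 Compound (1 mg) shaken in 0.4 mL buffered solution at pH 7.4 or pH 2.5, then centrifuged; dissolved compound in the supernatant quantified by HPLC.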

[2] = Solubility of the compound at pH 2.5 by HPLC analysis; format: physicochemical; details: buffer; procedure, shortened: as §1
[3] = target: Translocator protein (Rattus norvegicus, UniProt P16257); test: Displacement of [3H]PK11195 from Sprague-Dawley rat kidney TSPO after 1 hr by liquid scintillation counting analysis
[4] = organism: Rattus norvegicus; test: Displacement of [3H]flumazenil from Sprague-Dawley rat cerebral cortex CBR at 10 uM after 1 hr by liquid scintillation counting analysis; format: tissue-based
[5] = Displacement of [3H]batrachotoxin from rat brain sodium channel site 2; format: tissue-based
[6] = Solubility of the compound at pH 6.8; format: physicochemical; details: buffer
Procedure, shortened: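 Solubility measured in pH 6.8 buffer containing bile acids; compound tested as free base and as HCl salt.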

[7] = Metabolic stability in rat liver S9 fraction assessed as compound remaining at 1 uM after 30 mins in presence of NADPH; format: ADME, subcellular; details: read-out: Stability
[8] = target: Sigma non-opioid intracellular receptor 1 (Homo sapiens) (UniProt Q99720); test: Binding affinity to human sigma1 receptor at 10 uM by radioligand binding assay
Procedure, shortened: (§2)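 Radioligand binding profiling panel across receptors and transporters linked to CNS, cardiovascular and pulmonary adverse events. Each target was tested once at 10 μM, run in duplicate.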

[9] = organism: Homo sapiens; test: Binding affinity to human nicotinic acetylcholine receptor at 10 uM by radioligand binding assay
Procedure, shortened: (§3)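 Off-target radioligand binding panel: compound tested in duplicate at a single concentration of 10 μM in each assay. Activity is reported as percent inhibition of radioligand binding.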

[10] = target: Vasopressin V1a receptor (Homo sapiens) (UniProt P37288); test: Binding affinity to human vasopressin V1A receptor at 10 uM by radioligand binding assay; procedure, shortened: as §2
[11] = target: Glucocorticoid receptor (Homo sapiens) (UniProt P04150); test: Binding affinity to human glucocorticoid receptor at 10 uM by radioligand binding assay; procedure, shortened: as §2
[12] = target: Mu-type opioid receptor (Homo sapiens) (UniProt P35372); test: Binding affinity to human mu opiate receptor at 10 uM by radioligand binding assay; procedure, shortened: as §2
[13] = target: Adenosine receptor A1 (Homo sapiens) (UniProt P30542); test: Binding affinity to human adenosine A1 receptor at 10 uM by radioligand binding assay; procedure, shortened: as §2
[14] = target: Cannabinoid receptor 1 (Homo sapiens) (UniProt P21554); test: Binding affinity to human CB1 receptor at 10 uM by radioligand binding assay; procedure, shortened: as §2
[15] = target: Alpha-2A adrenergic receptor (Homo sapiens) (UniProt P08913); test: Binding affinity to human adrenergic alpha2A receptor at 10 uM by radioligand binding assay; procedure, shortened: as §2
[16] = target: Substance-P receptor (Homo sapiens) (UniProt P25103); test: Binding affinity to human tachykinin NK1 receptor at 10 uM by radioligand binding assay; procedure, shortened: as §2
[17] = target: Muscarinic acetylcholine receptor M3 (Homo sapiens) (UniProt P20309); test: Binding affinity to human muscarinic M3 receptor at 10 uM by radioligand binding assay; procedure, shortened: as §2
[18] = target: Galanin receptor type 1 (Homo sapiens) (UniProt P47211); test: Binding affinity to human GAL1 receptor at 10 uM by radioligand binding assay; procedure, shortened: as §2
[19] = target: Neuropeptide Y receptor type 2 (Homo sapiens) (UniProt P49146); test: Binding affinity to human Neuropeptide Y receptor Y2 at 10 uM by radioligand binding assay; procedure, shortened: as §2
[20] = target: Sodium-dependent dopamine transporter (Homo sapiens) (UniProt Q01959); test: Binding affinity to human dopamine transporter at 10 uM by radioligand binding assay; procedure, shortened: as §2
[21] = organism: Rattus norvegicus; test: Binding affinity to rat N-methyl D-aspartate receptor phencyclidine binding site at 10 uM by radioligand binding assay; procedure, shortened: as §3
[22] = target: 5-hydroxytryptamine receptor 2A (Rattus norvegicus) (UniProt P14842); test: Binding affinity to rat non-selective serotonin 5HT2 receptor at 10 uM by radioligand binding assay; procedure, shortened: as §2
[23] = target: Histamine H3 receptor (Homo sapiens) (UniProt Q9Y5N1); test: Binding affinity to human histamine H3 receptor at 10 uM by radioligand binding assay; procedure, shortened: as §2
[24] = target: Nociceptin receptor (Homo sapiens) (UniProt P41146); test: Binding affinity to human ORL1 receptor at 10 uM by radioligand binding assay; procedure, shortened: as §2
[25] = organism: Rattus norvegicus; test: Binding affinity to rat N-type calcium channel at 10 uM by radioligand binding assay; procedure, shortened: as §3
[26] = target: Somatostatin receptor type 2 (Homo sapiens) (UniProt P30874); test: Binding affinity to human somatostatin sst2 receptor at 10 uM by radioligand binding assay; procedure, shortened: as §2
[27] = target: Vasopressin V1b receptor (Homo sapiens) (UniProt P47901); test: Binding affinity to human vasopressin V1B receptor at 10 uM by radioligand binding assay; procedure, shortened: as §2
[28] = target: Muscarinic acetylcholine receptor M2 (Homo sapiens) (UniProt P08172); test: Binding affinity to human muscarinic M2 receptor at 10 uM by radioligand binding assay; procedure, shortened: as §2
[29] = tested on: Rattus norvegicus; test: Anxiolytic-like activity in Sprague-Dawley rat vogel conflict model assessed as increase in number of shocks at 1 mg/kg, po after 1 hr; format: functional, organism-based; set-up: dose 1 mg/kg
[30] = organism: Rattus norvegicus; test: Binding affinity to rat strychnine-sensitive glycine receptor at 10 uM by radioligand binding assay; procedure, shortened: as §3
[31] = target: Beta-1 adrenergic receptor (Homo sapiens) (UniProt P08588); test: Binding affinity to human adrenergic beta1 receptor at 10 uM by radioligand binding assay; procedure, shortened: as §2
[32] = target: Melanocortin receptor 4 (Homo sapiens) (UniProt P32245); test: Binding affinity to human melanocortin MC4 receptor at 10 uM by radioligand binding assay; procedure, shortened: as §2
[33] = target: Type-1 angiotensin II receptor (Homo sapiens) (UniProt P30556); test: Binding affinity to human angiotensin AT1 receptor at 10 uM by radioligand binding assay; procedure, shortened: as §2
[34] = target: Cholecystokinin receptor type A (Homo sapiens) (UniProt P32238); test: Binding affinity to human CCK1 receptor at 10 uM by radioligand binding assay; procedure, shortened: as §2
[35] = target: Adenosine receptor A2a (Homo sapiens) (UniProt P29274); test: Binding affinity to human adenosine A2A receptor at 10 uM by radioligand binding assay; procedure, shortened: as §2
[36] = organism: Rattus norvegicus; test: Binding affinity to rat non-selective GABAB receptor at 10 uM by radioligand binding assay; procedure, shortened: as §3
[37] = target: Phosphodiesterase 4 (Homo sapiens) (UniProt P27815+Q08499+Q07343+Q08493); test: Inhibition of human phosphodiesterase PDE4 at 10 uM; format: protein assay
[38] = organism: Rattus norvegicus; test: Binding affinity to rat kainate receptor at 10 uM by radioligand binding assay; procedure, shortened: as §3
[39] = organism: Rattus norvegicus; test: Binding affinity to rat GABAA receptor TBOB binding site at 10 uM by radioligand binding assay; procedure, shortened: as §3
[40] = target: 5-hydroxytryptamine receptor 4 (Cavia porcellus) (UniProt O70528); test: Binding affinity to guinea pig serotonin 5HT4 receptor at 10 uM by radioligand binding assay; procedure, shortened: as §2
[41] = target: 5-hydroxytryptamine receptor 6 (Homo sapiens) (UniProt P50406); test: Binding affinity to human serotonin 5HT6 receptor at 10 uM by radioligand binding assay; procedure, shortened: as §2
[42] = organism: Rattus norvegicus; test: Binding affinity to rat GABAA receptor agonist binding site at 10 uM by radioligand binding assay; procedure, shortened: as §3
[43] = target: Corticotropin-releasing factor receptor 1 (Homo sapiens) (UniProt P34998); test: Binding affinity to human CRF1 receptor at 10 uM by radioligand binding assay; procedure, shortened: as §2
[44] = target: Estrogen receptor beta (Homo sapiens) (UniProt Q92731); test: Binding affinity to human ERbeta at 10 uM by radioligand binding assay; procedure, shortened: as §2
[45] = target: 5-hydroxytryptamine receptor 3A (Homo sapiens) (UniProt P46098); test: Binding affinity to human serotonin 5HT3 receptor at 10 uM by radioligand binding assay; procedure, shortened: as §2
[46] = target: D(1A) dopamine receptor (Homo sapiens) (UniProt P21728); test: Binding affinity to human dopamine D1 receptor at 10 uM by radioligand binding assay; procedure, shortened: as §2
[47] = target: Bombesin receptor subtype-3 (Homo sapiens) (UniProt P32247); test: Binding affinity to human bombesin BB3 receptor at 10 uM by radioligand binding assay; procedure, shortened: as §2
[48] = target: Beta-2 adrenergic receptor (Homo sapiens) (UniProt P07550); test: Binding affinity to human adrenergic beta2 receptor at 10 uM by radioligand binding assay; procedure, shortened: as §2
[49] = target: Type-2 angiotensin II receptor (Homo sapiens) (UniProt P50052); test: Binding affinity to human angiotensin AT2 receptor at 10 uM by radioligand binding assay; procedure, shortened: as §2
[50] = target: Neuropeptide Y receptor type 1 (Homo sapiens) (UniProt P25929); test: Binding affinity to human Neuropeptide Y receptor Y1 at 10 uM by radioligand binding assay; procedure, shortened: as §2
[51] = target: Gastrin/cholecystokinin type B receptor (Homo sapiens) (UniProt P32239); test: Binding affinity to human CCK2 receptor at 10 uM by radioligand binding assay; procedure, shortened: as §2
[52] = target: Sodium-dependent noradrenaline transporter (Homo sapiens) (UniProt P23975); test: Binding affinity to human norepinephrine transporter at 10 uM by radioligand binding assay; procedure, shortened: as §2
[53] = organism: Mesocricetus auratus; test: Binding affinity to syrian hamster ATP-sensitive potassium channel at 10 uM by radioligand binding assay; procedure, shortened: as §3
[54] = organism: Rattus norvegicus; test: Binding affinity to rat L-type calcium channel dihydropyridine binding site at 10 uM by radioligand binding assay; procedure, shortened: as §3

Translocator protein, sequence (P16257 whole entry, looked up): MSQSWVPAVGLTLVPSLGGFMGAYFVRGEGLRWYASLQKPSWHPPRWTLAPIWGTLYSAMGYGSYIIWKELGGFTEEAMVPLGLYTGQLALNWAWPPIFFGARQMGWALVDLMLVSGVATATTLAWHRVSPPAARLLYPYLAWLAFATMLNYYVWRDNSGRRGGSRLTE
5-hydroxytryptamine receptor 4 (Cavia porcellus), sequence (O70528 whole entry): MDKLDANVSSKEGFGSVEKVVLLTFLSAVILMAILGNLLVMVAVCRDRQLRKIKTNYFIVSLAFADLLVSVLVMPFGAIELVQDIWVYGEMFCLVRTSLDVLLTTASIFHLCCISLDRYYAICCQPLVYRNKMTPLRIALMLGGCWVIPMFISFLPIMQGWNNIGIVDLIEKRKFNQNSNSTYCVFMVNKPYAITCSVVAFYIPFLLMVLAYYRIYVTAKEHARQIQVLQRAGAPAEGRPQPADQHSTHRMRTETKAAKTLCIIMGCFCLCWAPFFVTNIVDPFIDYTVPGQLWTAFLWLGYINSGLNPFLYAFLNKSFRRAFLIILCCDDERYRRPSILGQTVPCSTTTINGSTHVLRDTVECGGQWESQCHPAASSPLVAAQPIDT
Type-2 angiotensin II receptor (Homo sapiens), sequence (P50052 whole entry): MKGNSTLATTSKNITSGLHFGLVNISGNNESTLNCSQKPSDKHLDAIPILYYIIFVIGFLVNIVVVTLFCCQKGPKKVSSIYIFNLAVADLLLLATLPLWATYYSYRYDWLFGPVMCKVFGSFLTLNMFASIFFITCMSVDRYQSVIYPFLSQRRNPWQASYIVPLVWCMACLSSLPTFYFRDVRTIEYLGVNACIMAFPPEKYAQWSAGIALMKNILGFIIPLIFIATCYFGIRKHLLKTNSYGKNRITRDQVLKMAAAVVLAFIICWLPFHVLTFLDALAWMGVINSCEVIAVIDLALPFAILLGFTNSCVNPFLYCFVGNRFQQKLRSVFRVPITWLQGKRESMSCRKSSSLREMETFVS
Histamine H3 receptor (Homo sapiens), sequence (Q9Y5N1 whole entry): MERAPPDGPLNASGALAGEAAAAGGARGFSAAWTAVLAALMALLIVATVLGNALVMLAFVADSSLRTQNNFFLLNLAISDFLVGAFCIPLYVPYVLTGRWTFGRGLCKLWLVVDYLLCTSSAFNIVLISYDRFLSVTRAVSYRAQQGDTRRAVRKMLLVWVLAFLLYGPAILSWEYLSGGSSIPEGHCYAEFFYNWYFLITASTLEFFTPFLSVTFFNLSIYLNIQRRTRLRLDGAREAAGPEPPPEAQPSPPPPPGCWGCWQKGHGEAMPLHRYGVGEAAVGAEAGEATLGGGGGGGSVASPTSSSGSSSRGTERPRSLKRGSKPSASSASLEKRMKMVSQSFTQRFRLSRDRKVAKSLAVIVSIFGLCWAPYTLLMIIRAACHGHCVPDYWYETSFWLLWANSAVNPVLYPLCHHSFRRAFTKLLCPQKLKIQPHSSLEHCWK
Cholecystokinin receptor type A (Homo sapiens), sequence (P32238 whole entry): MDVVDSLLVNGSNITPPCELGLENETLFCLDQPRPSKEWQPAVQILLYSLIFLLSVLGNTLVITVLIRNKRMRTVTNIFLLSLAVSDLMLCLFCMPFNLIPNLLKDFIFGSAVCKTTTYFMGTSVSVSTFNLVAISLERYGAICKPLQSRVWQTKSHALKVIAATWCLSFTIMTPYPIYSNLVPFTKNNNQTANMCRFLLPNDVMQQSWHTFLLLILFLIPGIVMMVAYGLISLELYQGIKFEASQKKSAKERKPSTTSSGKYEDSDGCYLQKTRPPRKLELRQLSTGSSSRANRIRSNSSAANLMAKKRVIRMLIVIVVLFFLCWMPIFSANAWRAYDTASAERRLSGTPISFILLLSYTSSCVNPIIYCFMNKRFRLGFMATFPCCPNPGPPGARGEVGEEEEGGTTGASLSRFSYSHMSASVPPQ
Type-1 angiotensin II receptor (Homo sapiens), sequence (P30556 whole entry): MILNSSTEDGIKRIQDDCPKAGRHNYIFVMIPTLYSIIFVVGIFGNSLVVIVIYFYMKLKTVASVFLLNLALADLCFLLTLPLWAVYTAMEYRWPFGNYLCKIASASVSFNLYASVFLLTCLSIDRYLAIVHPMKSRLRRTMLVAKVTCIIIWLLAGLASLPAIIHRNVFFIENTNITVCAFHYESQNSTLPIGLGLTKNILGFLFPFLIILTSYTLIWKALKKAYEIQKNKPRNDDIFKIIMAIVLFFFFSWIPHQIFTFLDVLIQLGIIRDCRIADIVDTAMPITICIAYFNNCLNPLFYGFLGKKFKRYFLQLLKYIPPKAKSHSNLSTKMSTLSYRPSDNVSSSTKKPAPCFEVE
Neuropeptide Y receptor type 2 (Homo sapiens), sequence (P49146 whole entry): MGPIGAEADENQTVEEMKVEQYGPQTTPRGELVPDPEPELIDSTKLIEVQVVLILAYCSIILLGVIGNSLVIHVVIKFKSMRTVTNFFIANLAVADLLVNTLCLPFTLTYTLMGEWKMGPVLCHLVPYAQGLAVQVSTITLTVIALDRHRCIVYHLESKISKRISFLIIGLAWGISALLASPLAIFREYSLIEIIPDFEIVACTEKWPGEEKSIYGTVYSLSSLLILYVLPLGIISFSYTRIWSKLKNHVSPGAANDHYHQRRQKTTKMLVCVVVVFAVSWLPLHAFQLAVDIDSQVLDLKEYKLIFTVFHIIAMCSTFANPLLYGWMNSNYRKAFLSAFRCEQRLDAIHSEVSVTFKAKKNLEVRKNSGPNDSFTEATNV
Nociceptin receptor (Homo sapiens), sequence (P41146 whole entry): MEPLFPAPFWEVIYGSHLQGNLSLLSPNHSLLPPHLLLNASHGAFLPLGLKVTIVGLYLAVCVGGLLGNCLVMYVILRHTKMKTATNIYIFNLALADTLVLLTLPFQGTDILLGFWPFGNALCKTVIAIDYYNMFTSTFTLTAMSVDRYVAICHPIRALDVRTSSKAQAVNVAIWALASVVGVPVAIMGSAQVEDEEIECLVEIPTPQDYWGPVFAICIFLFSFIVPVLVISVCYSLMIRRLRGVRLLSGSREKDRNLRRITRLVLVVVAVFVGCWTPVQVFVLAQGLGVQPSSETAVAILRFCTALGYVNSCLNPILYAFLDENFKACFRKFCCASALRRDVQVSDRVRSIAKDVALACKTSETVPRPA
Substance-P receptor (Homo sapiens), sequence (P25103 whole entry): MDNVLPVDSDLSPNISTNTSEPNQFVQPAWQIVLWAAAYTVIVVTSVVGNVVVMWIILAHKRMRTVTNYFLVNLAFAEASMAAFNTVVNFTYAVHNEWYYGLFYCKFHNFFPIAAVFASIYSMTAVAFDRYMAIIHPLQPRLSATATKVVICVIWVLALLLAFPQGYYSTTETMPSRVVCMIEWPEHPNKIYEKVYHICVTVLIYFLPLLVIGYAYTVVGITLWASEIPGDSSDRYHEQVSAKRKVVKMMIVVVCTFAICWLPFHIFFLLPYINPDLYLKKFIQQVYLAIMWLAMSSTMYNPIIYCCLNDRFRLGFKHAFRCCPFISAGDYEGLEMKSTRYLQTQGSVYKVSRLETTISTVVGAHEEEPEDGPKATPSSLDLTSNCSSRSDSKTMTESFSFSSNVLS
Muscarinic acetylcholine receptor M2 (Homo sapiens), sequence (P08172 whole entry): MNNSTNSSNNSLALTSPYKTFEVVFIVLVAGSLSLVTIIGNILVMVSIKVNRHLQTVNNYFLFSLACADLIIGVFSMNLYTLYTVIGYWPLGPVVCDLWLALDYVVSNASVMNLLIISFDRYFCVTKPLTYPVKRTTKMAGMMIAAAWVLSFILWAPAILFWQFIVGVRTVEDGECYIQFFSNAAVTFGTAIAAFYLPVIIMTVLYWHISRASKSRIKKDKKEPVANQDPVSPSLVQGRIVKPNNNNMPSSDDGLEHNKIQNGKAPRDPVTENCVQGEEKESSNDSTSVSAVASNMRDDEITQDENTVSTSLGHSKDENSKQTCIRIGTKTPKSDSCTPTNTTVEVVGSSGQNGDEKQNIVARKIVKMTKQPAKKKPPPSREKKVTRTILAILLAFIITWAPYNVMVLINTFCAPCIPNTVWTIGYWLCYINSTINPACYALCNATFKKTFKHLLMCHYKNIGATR
Vasopressin V1b receptor (Homo sapiens), sequence (P47901 whole entry): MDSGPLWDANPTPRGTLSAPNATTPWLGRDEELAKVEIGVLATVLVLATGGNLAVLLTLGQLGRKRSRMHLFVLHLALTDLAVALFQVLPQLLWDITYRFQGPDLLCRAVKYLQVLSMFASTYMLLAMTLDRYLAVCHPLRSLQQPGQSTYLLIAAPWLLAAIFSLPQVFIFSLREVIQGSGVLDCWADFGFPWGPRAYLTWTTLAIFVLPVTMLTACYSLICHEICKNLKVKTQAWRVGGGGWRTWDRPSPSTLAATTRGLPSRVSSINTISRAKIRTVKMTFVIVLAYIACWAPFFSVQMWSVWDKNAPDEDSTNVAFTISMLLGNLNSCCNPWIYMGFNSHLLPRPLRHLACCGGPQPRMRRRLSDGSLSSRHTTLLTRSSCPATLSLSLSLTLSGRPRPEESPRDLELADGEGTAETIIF
Adenosine receptor A2a (Homo sapiens), sequence (P29274 whole entry): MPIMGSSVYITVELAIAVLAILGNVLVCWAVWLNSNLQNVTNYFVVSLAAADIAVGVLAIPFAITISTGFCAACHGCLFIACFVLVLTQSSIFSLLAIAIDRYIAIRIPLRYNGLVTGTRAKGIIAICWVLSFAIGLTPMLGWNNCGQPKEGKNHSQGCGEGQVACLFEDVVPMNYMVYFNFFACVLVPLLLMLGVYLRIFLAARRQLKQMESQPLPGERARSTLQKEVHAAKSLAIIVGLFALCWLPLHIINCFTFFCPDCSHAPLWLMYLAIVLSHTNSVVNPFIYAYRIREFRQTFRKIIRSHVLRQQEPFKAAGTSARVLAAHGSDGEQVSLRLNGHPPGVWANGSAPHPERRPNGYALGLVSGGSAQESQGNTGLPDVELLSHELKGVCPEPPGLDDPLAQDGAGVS
Sigma non-opioid intracellular receptor 1 (Homo sapiens), sequence (Q99720 whole entry): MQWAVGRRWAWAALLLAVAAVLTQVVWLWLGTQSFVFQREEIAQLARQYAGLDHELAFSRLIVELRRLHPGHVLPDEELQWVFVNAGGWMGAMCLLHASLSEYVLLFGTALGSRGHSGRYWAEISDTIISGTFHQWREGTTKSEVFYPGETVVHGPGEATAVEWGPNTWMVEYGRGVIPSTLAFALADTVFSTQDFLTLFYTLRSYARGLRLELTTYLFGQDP

With CN(C(=O)Cn1c(=O)oc2ccc(-c3ccccc3)cc21)c1ccccn1 the solubility [1] was 1 µg/mL (≈ 2.78 µM) and the solubility [2] was 3 µg/mL (≈ 8.35 µM).
With CN(C(=O)Cn1c(=O)oc2ccc(-c3ccncc3)cc21)c1ccc(OC(F)(F)F)cc1 the Ki [3] was 23 nM.
CN(C(=O)Cn1c(=O)oc2ccc(-c3cccnc3)cc21)c1ccc(OC(F)(F)F)cc1 gave an inhibition [4] of 0%, an IC50 [5] greater than 1000 nM and a Ki [3] of 26 nM.
In the case of CN(C(=O)Cn1c(=O)oc2ccc(-c3cccnc3)cc21)c1ccccc1, the solubility [1] is reported as 5 µg/mL (≈ 13.9 µM).
CN(C(=O)Cn1c(=O)oc2ccc(-c3ccc(OC(F)(F)F)cc3)cc21)c1ccccc1 showed a solubility [1] of less than 1 µg/mL and a solubility [2] of less than 1 µg/mL.
With CN(C(=O)Cn1c(=O)oc2ccc(-c3ccncc3)cc21)c1ccccc1 the solubility [1] was 1 µg/mL (≈ 2.78 µM) and the solubility [2] was 730 µg/mL (≈ 2030 µM).
With CN(C(=O)Cn1c(=O)oc2ccc(-c3ccc(OC(F)(F)F)cc3)cc21)c1cccnc1 the solubility [6] was 20 µg/mL (≈ 45.1 µM), the solubility [1] was less than 1 µg/mL and the IC50 [5] was 700 nM. It also gave a Ki [3] of 4.9 nM, a solubility [2] of 4 µg/mL (≈ 9.02 µM) and a remaining at 0.5 h, 1 µM [7] of 32%.
CN(C(=O)Cn1c(=O)oc2ccc(-c3ccc(C(F)(F)F)cc3)cc21)c1cccnc1 gave a solubility [1] of less than 1 µg/mL, an inhibition [4] of 6% and a Ki [3] of 9.8 nM. It also gave a solubility [2] of less than 1 µg/mL and a remaining at 0.5 h, 1 µM [7] of 24%.
In the case of CN(C(=O)Cn1c(=O)oc2ccc(-c3cccnc3)cc21)c1ccc(C(F)(F)F)cc1, the inhibition [8] is reported as “inactive”, the inhibition [9] is reported as “inactive” and the inhibition [10] is reported as “inactive”. For the same molecule, the inhibition [11] was “inactive”, the inhibition [12] was “inactive” and the inhibition [13] was “inactive”. For the same molecule, the inhibition [14] was “inactive”, the inhibition [15] was “inactive” and the inhibition [16] was “inactive”. The inhibition [17] was “inactive”, the inhibition [18] was “inactive” and the inhibition [19] was “inactive”. For the same molecule, the inhibition [20] was “inactive”, the inhibition [21] was “inactive” and the inhibition [22] was “inactive”. For the same molecule, the inhibition [23] was “inactive”, the inhibition [24] was “inactive” and the inhibition [25] was “inactive”. The inhibition [26] was “inactive”, the inhibition [4] was 0% and the inhibition [27] was “inactive”. For the same molecule, the inhibition [28] was “inactive”, the Activity [29] was “Active” and the inhibition [30] was “inactive”. For the same molecule, the inhibition [31] was “inactive”, the inhibition [32] was “inactive” and the inhibition [33] was “inactive”. The inhibition [34] was “inactive”, the inhibition [35] was “inactive” and the inhibition [36] was “inactive”. For the same molecule, the inhibition [37] was “inactive”, the inhibition [38] was “inactive” and the inhibition [39] was “inactive”. The inhibition [40] was “inactive”, the inhibition [41] was “inactive” and the inhibition [42] was “inactive”. The inhibition [43] was “inactive”, the inhibition [44] was “inactive” and the inhibition [45] was “inactive”. The inhibition [46] was “inactive”, the inhibition [47] was “inactive” and the inhibition [48] was “inactive”. The inhibition [49] was “inactive”, the inhibition [50] was “inactive” and the inhibition [51] was “inactive”. The inhibition [52] was “inactive”, the inhibition [53] was “inactive” and the inhibition [54] was “inactive”.
